# Compound activity (PubChem BioAssay)
# sPLA2-III inh – human group III sPLA2 inhibitors, primary screen, biochemical, QFRET, BODIPY PC-A2 liposome substrate | hit rate 0.56% among 370,000 | QFRET BODIPY PC-A2 liposome hydrolysis, fluorescence | inhibition, % at 12.2 µM;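 active = inhibition above mean plus 3 SD of compounds lying within the high and low control bounds, cut at about 19% in these data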
# ASAP1 GAP inh – inhibitors of human ASAP1 ArfGAP activity, primary screen, biochemical, fluorescence polarization; inhibition, % at 16.5 µM; ASAP1-stimulated ARF1 GTP hydrolysis, GDP FP detection; hit rate 0.19% among 360,000; Arf-GAP with SH3 domain, ANK repeat and PH domain-containing protein 1 (Homo sapiens), …; in the data active = inhibition above about 25%
# Target sequence (Q9ULH1 325-724 limits assumed): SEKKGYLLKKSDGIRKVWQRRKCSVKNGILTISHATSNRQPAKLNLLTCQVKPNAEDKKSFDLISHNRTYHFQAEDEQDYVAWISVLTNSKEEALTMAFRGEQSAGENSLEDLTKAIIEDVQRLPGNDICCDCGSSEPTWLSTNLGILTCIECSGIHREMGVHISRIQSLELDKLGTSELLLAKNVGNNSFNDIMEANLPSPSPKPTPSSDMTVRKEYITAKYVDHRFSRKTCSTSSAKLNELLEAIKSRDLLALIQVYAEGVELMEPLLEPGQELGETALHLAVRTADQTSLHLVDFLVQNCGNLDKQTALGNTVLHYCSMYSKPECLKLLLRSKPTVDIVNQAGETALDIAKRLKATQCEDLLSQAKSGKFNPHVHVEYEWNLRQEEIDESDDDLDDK
# Calb FLC – C. albicans growth inhibition with fluconazole, primary screen, CaCi-2 strain, Alamar Blue fluorescence; hit rate 0.57% among 300,000; C. albicans CaCi-2 + fluconazole, 48 h; growth inhibition, % (concentration not given with the values);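 active = growth inhibition above about 58% in most replicates, limit read from the data, passing the limit was not always enough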;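 also: all wells also contain fluconazole at 8 µg/ml as a sub-toxic cotreatment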
# ARFGAP1 inh – inhibitors of rat ARFGAP1 GAP activity, primary screen, biochemical, fluorescence polarization, GDP tracer; ADP-ribosylation factor GTPase-activating protein 1 (Rattus norvegicus), Q62848; AID 651572, 2012; inhibition, % at 16.5 µM; hit rate 0.26% among 360,000; Arfgap1-stimulated ARF1 GTP hydrolysis, GDP FP detection;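 active = inhibition above a per-plate limit, mean inhibition of low control wells plus 3 SD, cut at about 25% in these data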
# Target sequence (Q62848 1-136 limits assumed): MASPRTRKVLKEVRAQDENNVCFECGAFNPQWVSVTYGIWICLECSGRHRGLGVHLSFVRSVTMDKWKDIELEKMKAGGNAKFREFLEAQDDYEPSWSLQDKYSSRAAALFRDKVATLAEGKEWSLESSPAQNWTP
#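 Material: truncated rat Arfgap1 GAP domain; Incubation: compound-enzyme preincubation 20 min, reaction 120 min, detection 60 min, 25 °C; Read-out: percent inhibition of Arfgap1-stimulated GTP hydrolysis; Technique: FP, GDP Alexa 633 tracer displaced from anti-GDP antibody, 620/688 nm; Controls: No-Arfgap1 wells (100%) versus DMSO full-reaction wells (0%); Replication: single well per compound.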
# SKKanGAS inh – S. pyogenes SKKanGAS growth inhibitors in kanamycin, primary screen, streptokinase expression inhibitor project, SKKanGAS strain, BacTiter-Glo luminescence. inhibition, % at 7.5 µM. hit rate 1.3% among 300,000. 6 h;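 active = mean replicate score, as percent of positive control median, at least 50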;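 also: strain carries kanamycin resistance gene driven by streptokinase promoter and grows in 40 µg/ml kanamycin; loss of luminescence reflects streptokinase promoter inhibition or plain growth inhibition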
# A number is an active result; – = inactive; ? = inconclusive; · = no result shown. In the library only some 2.3% were active in any assay of this set; here they are far more common.
SMILES,sPLA2-III inh,ASAP1 GAP inh,Calb FLC,ARFGAP1 inh,SKKanGAS inh
CC1(C)N=C(N)N=C(N)N1c1ccccc1,–,–,–,–,105
Cc1cccc(NC(=S)NNc2ncc(C(F)(F)F)cc2Cl)c1,–,–,?,–,–
CCOC(=O)CC1C(=O)NCCN1C(=O)c1c(F)cccc1F (centres undefined),–,–,–,–,–
CCOC(=O)C(=NC(C)(C)C)NNc1cc(Cl)ccc1Cl,–,–,–,–,78
Cc1ccc(NC(=O)[C@H]2CC(=O)O[C@@H]2c2ccccc2)c(C)c1,–,·,·,·,·
C[C@]12Cc3ccccc3C1CC1=N[C@@H](c3ccccn3)O[C@@]13C[C@@H]2C(=O)N3C1CCN(Cc2ccccc2)CC1 (some centres undefined),–,–,·,–,·
Cc1ccc(NC(=O)Nc2nc3ccccc3s2)cc1NC(=O)Nc1nc2ccccc2s1,–,–,·,–,76
Cc1ccccc1-c1ccnc2[nH]n(-c3ccccc3)c(=O)c12,–,–,79,–,–
N#Cc1ccc(/C=C2\CC3(OC(=O)c4ccco4)CCCN2C3)cc1 (centres undefined),–,·,·,·,·
CCn1c(COc2ccc(C)cc2)nnc1SCC(=O)c1ccc(-c2ccccc2)cc1,–,·,·,·,·
O=S1(=O)c2c(cccc2N2CCC[C@@H]2CO)O[C@H]2CCN1C2,–,·,·,·,·
CCOc1ccc(/C=N/OCC(=O)Nc2ccc3c(c2)OCO3)cc1,–,–,100,–,–
C[C@H]1[C@H](N(Cc2ccccc2)Cc2ccccc2)CC[C@@]23CCCN2C(=O)CCC[C@@H]13,–,·,·,·,·
CCc1nnc(NC(=O)C(NC(=O)c2ccccc2Cl)C(C)C)s1 (centres undefined),–,–,–,–,–
COC(=O)[C@]12C=CCN1[C@H](c1ccc(Cl)cc1)c1c(c3ccccc3n1S(=O)(=O)c1ccc(C)cc1)C2,–,·,·,·,·
COC(=O)[C@]12C[C@H](CC(=O)NCC3CCCCC3)C(=O)N(Cc3cccc4ccccc34)C1=C[C@H](C(C)(C)C)O[C@@H]2C,–,·,·,·,·
CC(C(=O)c1ccccc1)[n+]1cccc(Br)c1 (centres undefined),–,–,75,–,–
CCOc1ccc(C(=O)NC(=S)N(Cc2ccccc2)Cc2ccccc2)cc1,–,–,–,–,98
C[C@@H]1CN([C@@H](C)CO)C(=O)CCCn2nncc2CO[C@H]1CN(C)C(=O)Nc1ccc(N2CCN(C)CC2)cc1,–,–,·,–,·
C[C@@H]1CN([C@@H](C)CO)C(=O)c2cc(Br)cnc2O[C@@H]1CN(C)Cc1ccccn1,–,–,·,–,·
O=C(Nc1nc(-c2ccccn2)cs1)c1ccc2c(c1)OCCO2,–,–,–,–,83
CCOC(=O)C1=CCN(S(=O)(=O)c2ccc(Br)cc2)C1c1ccc(F)cc1 (centres undefined),–,–,·,–,·
CCOC(=O)c1cccc(NC(=O)CN(C)S(=O)(=O)c2cc3ccccc3s2)c1,–,·,·,·,·
Cc1ccc(C(=O)CC(=O)c2ccc(C)cc2O)cc1,–,–,–,–,61.7
CC(C)(C)c1ccc(C#C[C@@H]2C=C[C@@H](O)[C@@H](COC(=O)Nc3ccccc3)O2)cc1,–,–,·,–,·
SMILES,sPLA2-III inh,ASAP1 GAP inh,Calb FLC,ARFGAP1 inh,SKKanGAS inh
Cc1nn(-c2ccccc2)c(Cl)c1/C=N/Nc1ccc(S(=O)(=O)Nc2ccccc2C(=O)O)cc1[N+](=O)[O-],–,–,–,–,119
Cc1ccc(/C=C/C(=O)NC(=S)Nc2ccc(S(=O)(=O)Nc3cc(C)on3)cc2)cc1,–,–,–,–,52
CCCNC(=O)C1(C)CCN(C(=O)COc2ccc(Cl)cc2Cl)C1 (centres undefined),–,–,·,–,·
COc1ccc(OCCNc2cc(N3CCCCC3)ccc2[N+](=O)[O-])cc1,–,–,–,–,–
O=C(CCS(=O)(=O)c1ccc(Cl)cc1)Nc1nc(-c2ccncc2)cs1,–,–,85,–,–
CC(=O)c1cc(Cc2csc(C(C)=O)c2)cs1,–,–,–,–,–
CCCCNC(=O)C[C@@H]1C(=O)N2CCCC3=C2[C@@]1(C(=O)OCC)CCC3,–,·,·,·,·
CC[C@H](CCC(=O)N(c1ccccc1)c1ccccc1)c1ccc(C)cc1,–,·,·,·,·
O=C(OCc1ccc(COC(=O)c2ccc(O)cc2)cc1)c1ccc(O)cc1,·,·,–,·,58
COc1cc2oc3cc(C#Cc4ccc(N)cc4)ccc3c(=O)c2cc1OC,–,–,–,–,58.1
CCS(=O)(=O)c1ccc(O)c(NC(=O)COc2ccc(OC)cc2)c1,–,–,–,–,–
O=C(Nc1nnc(C2=COCCO2)o1)c1cccc(F)c1,–,–,·,–,63
Cc1ccccc1NCC(=O)N/N=C/c1ccc[nH]1,–,·,·,·,·
COc1ccc(-c2n(CC(=O)OC3CC(C)CCC3C(C)C)c3ccccc3[n+]2C)cc1 (centres undefined),–,–,95,–,–
CC(C)=CCc1c(-c2ccc(O)cc2O)oc2cc3c(c(O)c2c1=O)C=CC(C)(C)O3,·,·,–,·,107
CC(=O)Nc1cccc(Nc2nc(-c3ccccc3)nc3ccccc23)c1,–,–,?,–,–
CN1CCN(c2nc(-c3ccccc3)cc(C(F)(F)F)n2)CC1,–,–,–,–,–
c1ccc(-c2nc(NCc3ccco3)c3ccccc3n2)nc1,–,–,–,–,95
CC1(C)OC(C)(C)C(=N/O)/C1=N\N,–,–,·,–,·
CCN(CC)C(=O)CC[C@H]1CC[C@]2(CCCN(C(=O)C3CCCC3)C2)O1,–,·,·,·,·
O=C(c1ccccc1)n1ccc2ccc(-c3ccc4ccn(C(=O)c5ccccc5)c4c3)cc21,–,·,·,·,·
COc1ccc(C(=O)N[C@H]2CC[C@@]34CCCN3C(=O)CCC[C@H]4[C@H]2C)cc1,–,·,·,·,·
c1cc2cc(-c3c(-c4ccc5c(c4)OCO5)noc3-c3ccsc3)ccc2[nH]1,–,–,–,29.4,–
CC(C)(C)c1ccc(C(=O)CC(=O)c2cc(Cl)ccc2O)cc1,–,–,106.3,–,90.8
COc1cccc(-c2nc(N3CC(C)CC(C)C3)c3ccccc3n2)c1O (centres undefined),–,–,–,–,65
N#C/C(=C(/O)c1ccco1)c1nc2ccccc2[nH]1,–,–,79,–,–
Cc1cc(/C=C2/C(=N)N3C(=NC2=O)SN=C3S(C)(=O)=O)c(C)n1-c1ccccc1F,–,–,–,–,56
CC(C)CNS(=O)(=O)/C=C/c1ccccc1CNC(=O)OC(C)(C)C,–,·,·,·,·
COc1ccc(OC)c(S(=O)(=O)N2CCCC(C(=O)N3CCN(Cc4ccccc4)CC3)C2)c1 (centres undefined),–,·,·,·,·
